The results in this text go back to ChEMBL document CHEMBL1152603, “Comparative molecular field analysis and synthetic validation of a hydroxyamide-propofol binding and functional block of neuronal voltage-dependent sodium channels” (Bioorg Med Chem, 2009).

The species named for experiment [1] is Rattus norvegicus. Kind of experiment: Displacement of [3H]-BTX-B from neuronal voltage-gated sodium channel binding site 2 in rat hippocampal neurons at 40 uM. Type of experiment: tissue-based. The following applies: Hippocampus. Put shortly:
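Inhibition of specifically bound [3H]-BTX-B measured at a single concentration of 40 μM, run in duplicate, and expressed as percent inhibition.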
(In general: In a radioligand displacement assay an active substance lowers the binding of a labelled ligand.)

Experiment [2] can be described thus: Displacement of [3H]-BTX-B from neuronal voltage-gated sodium channel binding site 2 in rat hippocampal neurons. Format: tissue-based, Hippocampus.
For experiment [3], the species on record is Rattus norvegicus. Kind of experiment: Inhibition of voltage-gated sodium channel in rat hippocampal neurons assessed as blocked of sodium current elicited at -10 mV for […] from holding potential -90 mV at 50 uM measured after washout by patch clamp method. Format: tissue-based. The note with it: Hippocampus. The gist of the method: (§1)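 Hippocampi from E18 rat embryos were trypsin-dissociated and plated on poly-L-lysine coverslips, then kept over a glial monolayer in serum-free MEM with N2 for up to 4 weeks. Whole-cell patch clamp was used. Bath (mM): NaCl 30, choline Cl 110, TEA-Cl 30, CdCl2 0.1, pH 7.3. Cells were held at −90 mV for 5 min first. Tonic current block was measured at 50 μM (n=5–7), followed by washout.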
A general note: Patch clamp records ionic current or voltage across a cell membrane.

The species entered for experiment [4] is Rattus norvegicus. The experiment in a line: Inhibition of voltage-gated sodium channel in rat hippocampal neurons assessed as blocked of sodium current elicited at -10 mV for […] from holding potential -90 mV at 50 uM by patch clamp method. Details: scale not given: the % may be the effect or the level left. The note with it: Hippocampus. Format: tissue-based. The gist of the method:
as §1

Structures are written as SMILES. The source made the active and inactive calls. The calls are words filed in the database; no cut-off is given here.

In the experiment listed under Rattus norvegicus [1], `NC(=O)C(O)(c1ccccc1)C(F)(F)F` (stereo unspecified) displayed an Activity of 6.8%.

Compound `CC(C)c1cccc(C(C)C)c1O` yielded an Activity in the experiment listed under Rattus norvegicus [1] of 16.6%.

For the compound `CC(C)c1cc(C2(C(F)(F)F)NC(=O)NC2=O)cc(C(C)C)c1O` (stereo unspecified), the Activity in the experiment listed under Rattus norvegicus [1] came to 55.1%.

Turning to `CC(C)c1cc(C(O)(C(N)=O)C(F)(F)F)cc(C(C)C)c1O` (stereo unspecified), the Activity in the experiment listed under Rattus norvegicus [1] was found to be 24.5%.

As to `CC(C)c1cc(CCCCCCC(O)(C(N)=O)C(F)(F)F)cc(C(C)C)c1O` (stereo unspecified), the IC50 in experiment [2] is 5.7 µM. Further, the result in the experiment filed under Rattus norvegicus [3] was inactive. In the experiment filed under Rattus norvegicus [1], this compound yielded an Activity of 71.4%.

Consider `CC(C)c1cc(CCCCC(O)(C(N)=O)C(F)(F)F)cc(C(C)C)c1O` (stereo unspecified), for which the Activity in the experiment listed under Rattus norvegicus [4] was found to be 59%; in the experiment listed under Rattus norvegicus [1] it was 67.1%. Moreover, the IC50 in experiment [2] amounted to 22 µM. The outcome in the experiment listed under Rattus norvegicus [3] was inactive.

For orientation: IC50 means the concentration that inhibits the measured activity by half.
